This is an account of results in ChEMBL document CHEMBL3813647, “Discovery of an Orally Active and Liver-Targeted Prodrug of 5-Fluoro-2'-Deoxyuridine for the Treatment of Hepatocellular Carcinoma” (J Med Chem, 2016).

Each structure is given as a SMILES string.

For data set [1], the system named is Plasma. Kind of data set: AUC (infinity) in Sprague-Dawley rat plasma assessed as FDUR formation at 52.17 mg/kg administered through oral gavage measured up to 24 hrs by HPLC-MS/MS analysis. As to conditions: in vivo. The data set is classed as ADME, organism-based. On the set-up: dose 52.17 mg/kg, time infinity, route oral. The method, boiled down:
(§1)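 Male Sprague-Dawley rats (220 ± 20 g), single gavage of 0.096 mmol/kg. FDUR was dosed in H2O; the prodrugs were dosed in 20% hydroxypropyl-β-cyclodextrin. n = 3 per time point, sampled at 0.25–24 h. Plasma (EDTA-K2, cardiac puncture) and freeze-clamped liver were homogenized in 20 mM EDTA-K2/70% MeOH. Analytes measured by HPLC-MS/MS in ESI negative mode.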

Data set [2] concerns Liver. Kind of data set: Cmax in Sprague-Dawley rat liver assessed as (S)-2-((R)-(((2R,3S,5R)-5-(5-fluoro-2,4-dioxo-3,4-dihydropyrimidin-1(2H)-yl)-3-hydroxytetrahydrofuran-2-yl)methoxy)(2-methylbenzyloxy)phosphorylamino)propanoate formation at 52.17 mg/kg administered through oral gavage measured up to 24 hrs by HPLC-MS/MS analysis. To be noted: in vivo. On the set-up: dose 52.17 mg/kg, route oral. The data set is classed as ADME, organism-based. The method, boiled down: as §1

Data set [3] concerns Liver. Put plainly: Cmax in Sprague-Dawley rat liver assessed as 5-FU formation at 52.17 mg/kg administered through oral gavage measured up to 24 hrs by HPLC-MS/MS analysis. To be noted: in vivo. The class given is ADME, organism-based. Also noted: dose 52.17 mg/kg, route oral. The method, boiled down:
as §1

Data set [4] concerns Liver. Kind of data set: Cmax in Sprague-Dawley rat liver assessed as FdUMP formation at 52.17 mg/kg administered through oral gavage measured up to 24 hrs by HPLC-MS/MS analysis. The data set is classed as ADME, organism-based. On the set-up: dose 52.17 mg/kg, route oral. As to conditions: in vivo. In outline: as §1
The test system of data set [5] is Liver. Kind of data set: AUC (infinity) in Sprague-Dawley rat liver assessed as 5-FU formation at 52.17 mg/kg administered through oral gavage measured up to 24 hrs by HPLC-MS/MS analysis. The data set is classed as ADME, organism-based. As to conditions: in vivo. On the set-up: dose 52.17 mg/kg, route oral, time infinity. In outline:
as §1

For data set [6], the system named is Liver. Put plainly: AUC (infinity) in Sprague-Dawley rat liver assessed as FdUMP formation at 52.17 mg/kg administered through oral gavage measured up to 24 hrs by HPLC-MS/MS analysis. The data set is classed as ADME, organism-based. To be noted: in vivo. Also noted: dose 52.17 mg/kg, route oral, time infinity. The method, boiled down:
as §1

Data set [7] in a line: Ratio of FdUMP AUC (infinity) in Sprague-Dawley rat liver to FDUR AUC (infinity) in Sprague-Dawley rat plasma at 52.17 mg/kg administered through oral gavage. The class given is ADME, organism-based. As to conditions: in vivo. The method, boiled down:
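Male Sprague-Dawley rats (220 20 g), single gavage of 0.096 mmol/kg prodrug in 20% hydroxypropyl-β-cyclodextrin. Blood by cardiac puncture under isoflurane and liver at 0.25–24 h, n = 3 per time point. Liver freeze-clamped and homogenized in 20 mM EDTA-K2/70% MeOH. FdUMP (liver) and FDUR (plasma) by HPLC-MS/MS, negative ESI. Index = AUC(inf) liver FdUMP / AUC(inf) plasma FDUR.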

Data set [8] can be described thus: Ratio of metabolite A AUC (infinity) in Sprague-Dawley rat liver to (S)-2-((R)-(((2R,3S,5R)-5-(5-fluoro-2,4-dioxo-3,4-dihydropyrimidin-1(2H)-yl)-3-hydroxytetrahydrofuran-2-yl)methoxy)(2-methylbenzyloxy)phosphorylamino)propanoate AUC (infinity) in Sprague-Dawley rat plasma at 52.17 mg/kg administered through oral gavage. The class given is ADME, organism-based. To be noted: in vivo.

Data set [9] has as its system Liver. Put plainly: Drug metabolism in Sprague-Dawley rat liver S9 fraction assessed as (S)-2-((R)-(((2R,3S,5R)-5-(5-fluoro-2,4-dioxo-3,4-dihydropyrimidin-1(2H)-yl)-3-hydroxytetrahydrofuran-2-yl)methoxy)(2-methylbenzyloxy)phosphorylamino)propanoate formation at 20 ug/mL after 20 mins by HPLC-MS/MS analysis. The data set is classed as ADME, subcellular. As to conditions: s9, 20 min, TDE = time-dependent effect. In outline: (§2)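 Rat liver S9 (10 mg/mL) incubated with compound at 20 μg/mL. Parent, intermediate A and FdUMP followed over time by HPLC-MS/MS. Negative control run without NADPH.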

Data set [10] deals with Liver. Put plainly: Drug metabolism in Sprague-Dawley rat liver S9 fraction assessed as FdUMP formation at 20 ug/mL after 20 mins by HPLC-MS/MS analysis in absence of NADPH. The data set is classed as ADME. As to conditions: s9, 20 min. The method, boiled down:
as §2

Data set [11] deals with Liver. Put plainly: Drug metabolism in Sprague-Dawley rat liver assessed as o-methylhippuric acid formation. The data set is classed as ADME, tissue-based.
Data set [12] concerns Plasma. Kind of data set: Drug metabolism in Sprague-Dawley rat plasma assessed as o-methylhippuric acid formation. The class given is ADME, cell-free.
Data set [13] is described as follows: Half life in rat plasma by HPLC analysis. The data set is classed as ADME, cell-free. The method, boiled down:
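Rat plasma, 37 °C. Compound added from a 2.5 mM stock, sampled at 0–24 h, quenched with MeOH. Analyzed by HPLC-UV at 267 nm (C8 column, MeOH:H2O 68:32). Triplicate samples.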

Data set [14] can be described thus: Cytotoxicity against human SMMC7721 cells assessed as reduction in cell viability after 72 hrs by MTT assay. The data set is classed as functional, cell-based. To be noted: SMMC-7721, 72 h. The method, boiled down:
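Cells in RPMI-1640 with 10% FBS, seeded at 4 × 10³ per well and attached for 24 h. Compound (DMSO ≤0.5% final) added for 72 h at 37 °C, 5% CO2. Viability read by MTT. IC50 set against 0.5% DMSO-treated cells taken as 100% viable. Mean of two independent experiments, each run in triplicate.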
(Tetrazolium assays rely on reduction of a dye to a coloured formazan, in cell work by metabolically active cells.)

Data set [15] concerns H22. Kind of data set: Antitumor activity against mouse H22 cells implanted in KM mouse assessed as tumor growth inhibition at 65 mg/kg administered daily through oral gavage after 8 days. The class given is functional. To be noted: 192 h. In outline:
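Syngeneic H22 hepatoma: 2 × 10⁶ cells injected s.c. in the axilla (0.9% saline) of female KM mice, n = 10 per group. From day 2, daily oral gavage for 8 days. Test agent given in 35% PEG400; sorafenib suspended in 0.5% CMC-Na. Tumor weight taken on day 8; inhibition rate calculated versus the vehicle group.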

Data set [16] has as its system Mus musculus. Put plainly: Toxicity in KM mouse implanted with mouse H22 cells assessed as body weight level at 65 mg/kg administered daily through oral gavage after 8 days (reference value: 21.7 to 22.3 g). The data set is classed as organism-based. As to conditions: in vivo, 192 h.
The test system of data set [17] is Mus musculus. Kind of data set: Toxicity in KM mouse implanted with mouse H22 cells assessed as body weight level at 130 mg/kg administered daily through oral gavage after 8 days (reference value: 21.7 to 22.3 g). The class given is organism-based. As to conditions: in vivo, 192 h.
The test system of data set [18] is Mus musculus. Put plainly: Toxicity in KM mouse implanted with mouse H22 cells assessed as body weight level at 260 mg/kg administered daily through oral gavage after 8 days (reference value: 21.7 to 22.3 g). As to conditions: in vivo, 192 h. The data set is classed as organism-based.
The subject of data set [19] is Plasma. Kind of data set: Cmax in Sprague-Dawley rat plasma assessed as FDUR formation at 52.17 mg/kg administered through oral gavage measured up to 24 hrs by HPLC-MS/MS analysis. To be noted: in vivo. Also noted: dose 52.17 mg/kg, route oral. The class given is ADME, organism-based. The method, boiled down: as §1
Data set [20] has as its system Plasma. Put plainly: Cmax in Sprague-Dawley rat plasma assessed as (S)-2-((R)-(((2R,3S,5R)-5-(5-fluoro-2,4-dioxo-3,4-dihydropyrimidin-1(2H)-yl)-3-hydroxytetrahydrofuran-2-yl)methoxy)(2-methylbenzyloxy)phosphorylamino) propanoate formation at 52.17 mg/kg administered through oral gavage measured up to 24 hrs by HPLC-MS/MS analysis. The class given is ADME, organism-based. On the set-up: dose 52.17 mg/kg, route oral. As to conditions: in vivo. The method, boiled down: as §1

Data set [21] concerns Mus musculus. Put plainly: Toxicity in KM mouse assessed as damage to heart at 2 to 3 g/kg, administered through oral gavage after 15 days. As to conditions: in vivo, 360 h.
For data set [22], the system named is Mus musculus. Put plainly: Toxicity in KM mouse assessed as damage to liver at 2 to 3 g/kg, administered through oral gavage after 15 days. To be noted: in vivo, 360 h.
For data set [23], the system named is Mus musculus. Kind of data set: Toxicity in KM mouse assessed as damage to spleen at 2 to 3 g/kg, administered through oral gavage after 15 days. To be noted: in vivo, 360 h.

`Cc1ccccc1CO[P@](=O)(N[C@@H](C)C(=O)OC(C)C)OC[C@H]1O[C@@H](n2cc(F)c(=O)[nH]c2=O)C[C@@H]1O`: the AUC is 26 ng·h/mL in [1], 257 ng·h/g in data set [5] and 543 ng·h/g in data set [6]. The Cmax (in general, the peak of the concentration-time curve) in [2] worked out at 3673 ng/g; in data set [3], 139 ng/g; in data set [4], 340 ng/g; in [19], 17 ng/mL; in data set [20], 234 ng/mL. The “Ratio AUC” value in data set [7] was found to be 20.9; in data set [8], 17.4. The Drug metabolism result in data set [9] was “tde”; in [10] it was “metabolite_notdetected”; in data set [11], “metabolite_detected”; in data set [12], “metabolite_detected”. Further, in data set [13], the half-life (commonly how long it takes for the measured level to halve) is < 4.98 min. For the same compound, the IC50 – broadly, the concentration needed to halve the response being measured – in [14] amounted to 250 µM. In [15], the inhibition in vivo (usually the drop in the measured response relative to a control, in per cent) at 65 mg/kg is 44.2%. Also, the Activity in data set [16] is given as 25.9 g; in data set [17], 23.8 g; in data set [18] it was 22.3 g; in data set [21], “Non-toxic”; in [22], “Non-toxic”; in [23], “Non-toxic”.
